{
  "source": "paper PMC6331712",
  "about": "(ChemistryOpen, 2019)",
  "note": "“And” between values parts separate entries of the source, which are not always exact repeats. Identical values can stand only once.",
  "data": [
    {"test_system": "not listed separately", "assay": "LogD7.4 determination from HPLC retention times with calibration curve", "assay_type": "physicochemical", "details": "pH 7.4", "values": [
      {"smiles": "CNc1nc(SCc2ccccc2)ccc1NC(=O)Cc1cc(F)cc(F)c1", "note": "[9 g, N‐[6‐(Benzylthio)‐2‐(methylamino)pyridin‐3‐yl]‐2‐(3,5‐difluorophenyl)acetamide]", "chromatographic logD": 4.27},
      {"smiles": "CCOC(=O)Nc1ccc([S+]([O-])Cc2ccc(-c3ccccc3)cc2)nc1N", "note": "(centres unmarked) [10 b, E t hyl {6-[(1,1'-biphenyl-4-yl)methylsulfinyl]-2-aminopyridin-3-yl}carbamate]", "chromatographic logD": 3.72},
      {"smiles": "Nc1nc([S+]([O-])Cc2ccc(F)cc2)ccc1NC(=O)c1ccc(F)c(F)c1", "note": "(centres unmarked) [10 a, N-[2-Amino-6-(4-fluorobenzylsulfinyl)pyridin-3-yl]-3 ,4-difluorobenzamide]", "chromatographic logD": 3.24},
      {"smiles": "CCOC(=O)Nc1ccc(SCc2ccc(F)cc2)nc1C", "note": "[9 h, E t hyl [6-(4-fluorobenzylthio)-2-methylpyridin-3-yl]carbamate]", "chromatographic logD": 3.85},
      {"smiles": "CCOC(=O)Nc1ccc([S+]([O-])Cc2ccc(F)cc2)nc1C", "note": "(centres unmarked) [10 d]", "chromatographic logD": 3.02},
      {"smiles": "CCOC(=O)Nc1ccc(SC(=O)c2ccc(F)cc2)nc1N", "note": "[9 e, S-{6-Amino-5-[(ethoxycarbonyl)amino]pyridin-2-yl} 4-fluorobenzothioate]", "chromatographic logD": 3}
    ]},
    {"test_system": "TAMH cells", "assay": "MTT cell viability assay, TAMH cells", "assay_type": "cell-based, mouse", "details": "TAMH cells; MTT; 24 h exposure", "method_in_brief": "(§1)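 MTT viability read-out in TAMH (transgenic mouse hepatocyte) and HEP-G2 (human hepatoma) cell lines. LD50 was taken after 24 h of exposure. […] LD50 values are means with standard deviations of 4–5 independent determinations. The ratio uses the mean EC50 from a thallium-flux KV7.2/3 assay (30 min exposure, four-parameter logistic fit).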", "units": {"LD50": "µM"}, "values": [
      {"smiles": "CNc1nc(SCc2ccccc2)ccc1NC(=O)Cc1cc(F)cc(F)c1", "note": "[9 g, N‐[6‐(Benzylthio)‐2‐(methylamino)pyridin‐3‐yl]‐2‐(3,5‐difluorophenyl)acetamide]", "LD50": ">7.5"},
      {"smiles": "CCOC(=O)Nc1ccc([S+]([O-])Cc2ccc(-c3ccccc3)cc2)nc1N", "note": "(centres unmarked) [10 b, E t hyl {6-[(1,1'-biphenyl-4-yl)methylsulfinyl]-2-aminopyridin-3-yl}carbamate]", "LD50": ">63"},
      {"smiles": "Nc1nc([S+]([O-])Cc2ccc(F)cc2)ccc1NC(=O)c1ccc(F)c(F)c1", "note": "(centres unmarked) [10 a, N-[2-Amino-6-(4-fluorobenzylsulfinyl)pyridin-3-yl]-3 ,4-difluorobenzamide]", "LD50": ">100"},
      {"smiles": "CCOC(=O)Nc1ccc(SCc2ccc(F)cc2)nc1C", "note": "[9 h, E t hyl [6-(4-fluorobenzylthio)-2-methylpyridin-3-yl]carbamate]", "LD50": ">10"},
      {"smiles": "CCOC(=O)Nc1ccc([S+]([O-])Cc2ccc(F)cc2)nc1C", "note": "(centres unmarked) [10 d]", "LD50": ">500"},
      {"smiles": "CCOC(=O)Nc1ccc(SC(=O)c2ccc(F)cc2)nc1N", "note": "[9 e, S-{6-Amino-5-[(ethoxycarbonyl)amino]pyridin-2-yl} 4-fluorobenzothioate]", "LD50": ">125"}
    ]},
    {"test_system": "TAMH cells", "assay": "MTT cell viability assay, TAMH cells", "assay_type": "cell-based, mouse", "details": "TAMH cells; MTT; 48 h exposure", "method_in_brief": "as §1", "values": [
      {"smiles": "CNc1nc(SCc2ccccc2)ccc1NC(=O)Cc1cc(F)cc(F)c1", "note": "[9 g, N‐[6‐(Benzylthio)‐2‐(methylamino)pyridin‐3‐yl]‐2‐(3,5‐difluorophenyl)acetamide]", "LD25": "6 ± 3 µM and 6 ± 03 µM"},
      {"smiles": "CCOC(=O)Nc1ccc(SCc2ccc(F)cc2)nc1C", "note": "[9 h, E t hyl [6-(4-fluorobenzylthio)-2-methylpyridin-3-yl]carbamate]", "LD25": ">10 µM"}
    ]},
    {"test_system": "TAMH cells", "assay": "MTT cell viability assay, TAMH cells", "assay_type": "cell-based, mouse", "details": "average LD25 (48 h, TAMH) divided by average EC50 (KV7.2/3)", "method_in_brief": "as §1", "values": [
      {"smiles": "CNc1nc(SCc2ccccc2)ccc1NC(=O)Cc1cc(F)cc(F)c1", "note": "[9 g, N‐[6‐(Benzylthio)‐2‐(methylamino)pyridin‐3‐yl]‐2‐(3,5‐difluorophenyl)acetamide]", "Tox./Act. (toxicity/activity ratio, safety index)": 400}
    ]},
    {"test_system": "HEP‐G2 cells", "assay": "MTT cell viability assay, HEP-G2 cells", "assay_type": "cell-based, human", "details": "HEP‐G2 cells; MTT; 24 h exposure", "units": {"LD50": "µM"}, "values": [
      {"smiles": "CNc1nc(SCc2ccccc2)ccc1NC(=O)Cc1cc(F)cc(F)c1", "note": "[9 g, N‐[6‐(Benzylthio)‐2‐(methylamino)pyridin‐3‐yl]‐2‐(3,5‐difluorophenyl)acetamide]", "LD50": ">10"},
      {"smiles": "CCOC(=O)Nc1ccc([S+]([O-])Cc2ccc(-c3ccccc3)cc2)nc1N", "note": "(centres unmarked) [10 b, E t hyl {6-[(1,1'-biphenyl-4-yl)methylsulfinyl]-2-aminopyridin-3-yl}carbamate]", "LD50": ">63"},
      {"smiles": "Nc1nc([S+]([O-])Cc2ccc(F)cc2)ccc1NC(=O)c1ccc(F)c(F)c1", "note": "(centres unmarked) [10 a, N-[2-Amino-6-(4-fluorobenzylsulfinyl)pyridin-3-yl]-3 ,4-difluorobenzamide]", "LD50": ">125"},
      {"smiles": "CCOC(=O)Nc1ccc(SCc2ccc(F)cc2)nc1C", "note": "[9 h, E t hyl [6-(4-fluorobenzylthio)-2-methylpyridin-3-yl]carbamate]", "LD50": ">30"},
      {"smiles": "CCOC(=O)Nc1ccc([S+]([O-])Cc2ccc(F)cc2)nc1C", "note": "(centres unmarked) [10 d]", "LD50": ">500"},
      {"smiles": "CCOC(=O)Nc1ccc(SC(=O)c2ccc(F)cc2)nc1N", "note": "[9 e, S-{6-Amino-5-[(ethoxycarbonyl)amino]pyridin-2-yl} 4-fluorobenzothioate]", "LD50": ">250"}
    ]},
    {"test_system": "HEP‐G2 cells", "assay": "MTT cell viability assay, HEP-G2 cells", "assay_type": "cell-based, human", "details": "HEP‐G2 cells; MTT; 48 h exposure", "units": {"LD25": "µM"}, "values": [
      {"smiles": "CNc1nc(SCc2ccccc2)ccc1NC(=O)Cc1cc(F)cc(F)c1", "note": "[9 g, N‐[6‐(Benzylthio)‐2‐(methylamino)pyridin‐3‐yl]‐2‐(3,5‐difluorophenyl)acetamide]", "LD25": "4 ± 4"},
      {"smiles": "CCOC(=O)Nc1ccc(SCc2ccc(F)cc2)nc1C", "note": "[9 h, E t hyl [6-(4-fluorobenzylthio)-2-methylpyridin-3-yl]carbamate]", "LD25": "25 ± 16"}
    ]},
    {"test_system": "HEP‐G2 cells", "assay": "MTT cell viability assay, HEP-G2 cells", "assay_type": "cell-based, human", "details": "average LD25 (48 h, HEP‐G2) divided by average EC50 (KV7.2/3)", "values": [
      {"smiles": "CNc1nc(SCc2ccccc2)ccc1NC(=O)Cc1cc(F)cc(F)c1", "note": "[9 g, N‐[6‐(Benzylthio)‐2‐(methylamino)pyridin‐3‐yl]‐2‐(3,5‐difluorophenyl)acetamide]", "Tox./Act. (toxicity/activity ratio, safety index)": 267},
      {"smiles": "CCOC(=O)Nc1ccc(SCc2ccc(F)cc2)nc1C", "note": "[9 h, E t hyl [6-(4-fluorobenzylthio)-2-methylpyridin-3-yl]carbamate]", "Tox./Act. (toxicity/activity ratio, safety index)": 93}
    ]},
    {"target": "KV7.2/KV7.3 channel (Homo sapiens, UniProt O43525+O43526)", "sequence (O43525 whole entry)": "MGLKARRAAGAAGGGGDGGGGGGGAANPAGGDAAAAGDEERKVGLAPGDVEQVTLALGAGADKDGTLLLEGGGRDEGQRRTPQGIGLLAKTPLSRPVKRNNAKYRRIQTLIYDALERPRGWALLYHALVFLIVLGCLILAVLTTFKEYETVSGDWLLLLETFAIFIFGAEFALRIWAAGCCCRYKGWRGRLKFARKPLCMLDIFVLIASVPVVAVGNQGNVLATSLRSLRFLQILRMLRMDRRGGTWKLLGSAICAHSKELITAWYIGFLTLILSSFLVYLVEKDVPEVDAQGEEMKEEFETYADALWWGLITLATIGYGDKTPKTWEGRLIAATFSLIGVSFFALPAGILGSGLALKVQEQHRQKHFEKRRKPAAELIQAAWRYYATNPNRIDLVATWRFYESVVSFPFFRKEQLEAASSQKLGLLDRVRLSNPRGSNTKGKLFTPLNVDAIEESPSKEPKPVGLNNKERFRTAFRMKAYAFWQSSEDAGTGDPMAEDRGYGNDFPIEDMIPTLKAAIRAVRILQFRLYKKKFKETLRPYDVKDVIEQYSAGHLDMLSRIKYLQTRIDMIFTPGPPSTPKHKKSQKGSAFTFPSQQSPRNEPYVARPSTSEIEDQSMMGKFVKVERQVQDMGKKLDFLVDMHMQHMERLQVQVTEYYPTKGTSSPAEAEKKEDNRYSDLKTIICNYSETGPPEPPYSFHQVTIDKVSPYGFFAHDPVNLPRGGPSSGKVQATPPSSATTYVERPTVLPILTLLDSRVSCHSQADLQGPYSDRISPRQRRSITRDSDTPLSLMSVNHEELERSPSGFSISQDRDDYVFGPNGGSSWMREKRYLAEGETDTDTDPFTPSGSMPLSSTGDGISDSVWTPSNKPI", "sequence (O43526 whole entry)": "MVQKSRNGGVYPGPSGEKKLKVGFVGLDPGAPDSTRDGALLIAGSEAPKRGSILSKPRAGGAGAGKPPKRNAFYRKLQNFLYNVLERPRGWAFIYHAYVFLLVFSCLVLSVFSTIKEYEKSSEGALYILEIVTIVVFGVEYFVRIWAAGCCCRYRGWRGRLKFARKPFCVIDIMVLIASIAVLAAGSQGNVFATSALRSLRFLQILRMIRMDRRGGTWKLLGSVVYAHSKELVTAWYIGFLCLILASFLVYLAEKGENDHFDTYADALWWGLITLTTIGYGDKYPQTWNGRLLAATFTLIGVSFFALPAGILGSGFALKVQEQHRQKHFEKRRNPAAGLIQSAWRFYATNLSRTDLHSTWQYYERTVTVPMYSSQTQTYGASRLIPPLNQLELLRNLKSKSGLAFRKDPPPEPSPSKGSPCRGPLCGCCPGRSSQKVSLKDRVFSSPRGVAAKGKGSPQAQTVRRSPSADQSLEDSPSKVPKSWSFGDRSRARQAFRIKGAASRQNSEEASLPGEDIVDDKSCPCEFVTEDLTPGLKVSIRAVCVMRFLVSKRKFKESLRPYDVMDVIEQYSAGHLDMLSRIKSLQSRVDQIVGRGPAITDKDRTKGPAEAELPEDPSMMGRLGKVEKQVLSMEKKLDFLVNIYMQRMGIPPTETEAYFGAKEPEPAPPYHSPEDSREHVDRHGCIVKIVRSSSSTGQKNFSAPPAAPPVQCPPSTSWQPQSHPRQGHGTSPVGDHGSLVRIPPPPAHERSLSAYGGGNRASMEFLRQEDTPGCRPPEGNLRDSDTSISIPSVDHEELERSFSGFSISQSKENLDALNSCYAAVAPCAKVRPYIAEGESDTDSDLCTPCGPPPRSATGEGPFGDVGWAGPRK", "assay": "not given", "assay_type": "cell-based", "details": "not given", "units": {"EC50": "µM"}, "values": [
      {"smiles": "CNc1nc(SCc2ccccc2)ccc1NC(=O)Cc1cc(F)cc(F)c1", "note": "[9 g, N‐[6‐(Benzylthio)‐2‐(methylamino)pyridin‐3‐yl]‐2‐(3,5‐difluorophenyl)acetamide]", "EC50": "0.015 ± 0.002"},
      {"smiles": "CCOC(=O)Nc1ccc([S+]([O-])Cc2ccc(-c3ccccc3)cc2)nc1N", "note": "(centres unmarked) [10 b, E t hyl {6-[(1,1'-biphenyl-4-yl)methylsulfinyl]-2-aminopyridin-3-yl}carbamate]", "EC50": "> 10"},
      {"smiles": "Nc1nc([S+]([O-])Cc2ccc(F)cc2)ccc1NC(=O)c1ccc(F)c(F)c1", "note": "(centres unmarked) [10 a, N-[2-Amino-6-(4-fluorobenzylsulfinyl)pyridin-3-yl]-3 ,4-difluorobenzamide]", "EC50": "> 10"},
      {"smiles": "CCOC(=O)Nc1ccc(SCc2ccc(F)cc2)nc1C", "note": "[9 h, E t hyl [6-(4-fluorobenzylthio)-2-methylpyridin-3-yl]carbamate]", "EC50": "0.269 ± 0.031"},
      {"smiles": "CCOC(=O)Nc1ccc([S+]([O-])Cc2ccc(F)cc2)nc1C", "note": "(centres unmarked) [10 d]", "EC50": "> 10"},
      {"smiles": "CCOC(=O)Nc1ccc(SC(=O)c2ccc(F)cc2)nc1N", "note": "[9 e, S-{6-Amino-5-[(ethoxycarbonyl)amino]pyridin-2-yl} 4-fluorobenzothioate]", "EC50": "> 10"}
    ]},
    {"target": "KV7.2/KV7.3 channel (Homo sapiens, UniProt O43525+O43526)", "assay": "not given", "assay_type": "cell-based", "details": "HEK293", "units": {"Emax": "%"}, "values": [
      {"smiles": "CNc1nc(SCc2ccccc2)ccc1NC(=O)Cc1cc(F)cc(F)c1", "note": "[9 g, N‐[6‐(Benzylthio)‐2‐(methylamino)pyridin‐3‐yl]‐2‐(3,5‐difluorophenyl)acetamide]", "Emax": "147 ± 9"},
      {"smiles": "CCOC(=O)Nc1ccc(SCc2ccc(F)cc2)nc1C", "note": "[9 h, E t hyl [6-(4-fluorobenzylthio)-2-methylpyridin-3-yl]carbamate]", "Emax": "129 ± 3"}
    ]},
    {"target": "KV7.2/KV7.3 channel (Homo sapiens, UniProt O43525+O43526)", "assay": "not given", "assay_type": "cell-based", "details": "thallium flux assay; compared with 1", "values": [
      {"smiles": "CNc1nc(SCc2ccccc2)ccc1NC(=O)Cc1cc(F)cc(F)c1", "note": "[9 g, N‐[6‐(Benzylthio)‐2‐(methylamino)pyridin‐3‐yl]‐2‐(3,5‐difluorophenyl)acetamide]", "KV7.2/KV7.3 channel opening activity (in words)": "markedly more potent and effective"},
      {"smiles": "CCOC(=O)Nc1ccc(SC(=O)c2ccc(F)cc2)nc1N", "note": "[9 e, S-{6-Amino-5-[(ethoxycarbonyl)amino]pyridin-2-yl} 4-fluorobenzothioate]", "KV7.2/KV7.3 channel opening activity (in words)": "inactive in the tested concentration range"}
    ]},
    {"test_system": "not listed separately", "assay": "Anodic peak potential by cyclic voltammetry", "assay_type": "physicochemical", "details": "1.0 mM compound in 100 mM TRIS‐buffer (pH 7.4)", "values": [
      {"smiles": "CNc1nc(SCc2ccccc2)ccc1NC(=O)Cc1cc(F)cc(F)c1", "note": "[9 g, N‐[6‐(Benzylthio)‐2‐(methylamino)pyridin‐3‐yl]‐2‐(3,5‐difluorophenyl)acetamide]", "Anodic peak potential E pa": "631 mV"},
      {"smiles": "CCOC(=O)Nc1ccc([S+]([O-])Cc2ccc(-c3ccccc3)cc2)nc1N", "note": "(centres unmarked) [10 b, E t hyl {6-[(1,1'-biphenyl-4-yl)methylsulfinyl]-2-aminopyridin-3-yl}carbamate]", "Anodic peak potential E pa": "654 mV"},
      {"smiles": "Nc1nc([S+]([O-])Cc2ccc(F)cc2)ccc1NC(=O)c1ccc(F)c(F)c1", "note": "(centres unmarked) [10 a, N-[2-Amino-6-(4-fluorobenzylsulfinyl)pyridin-3-yl]-3 ,4-difluorobenzamide]", "Anodic peak potential E pa": "628 mV"},
      {"smiles": "CCOC(=O)Nc1ccc(SCc2ccc(F)cc2)nc1C", "note": "[9 h, E t hyl [6-(4-fluorobenzylthio)-2-methylpyridin-3-yl]carbamate]", "Anodic peak potential E pa": "855 mV"},
      {"smiles": "CCOC(=O)Nc1ccc([S+]([O-])Cc2ccc(F)cc2)nc1C", "note": "(centres unmarked) [10 d]", "Anodic peak potential E pa": "n.o.^[g]"},
      {"smiles": "CCOC(=O)Nc1ccc(SC(=O)c2ccc(F)cc2)nc1N", "note": "[9 e, S-{6-Amino-5-[(ethoxycarbonyl)amino]pyridin-2-yl} 4-fluorobenzothioate]", "Anodic peak potential E pa": "573 mV"}
    ]}
  ]
}
